The values that follow come from ChEMBL document CHEMBL1157783, “Synthesis, characterization and vasculoprotective effects of nitric oxide-donating derivatives of chrysin” (Bioorg Med Chem, 2010).

Calls of active or inactive are those of the source. The calls are words filed in the database; no cut-off is given here.

The target of data set [1] is Aldo-keto reductase family 1 member B1 (Bos taurus, UniProt P16116). The data set is described as follows: Inhibition of aldose reductase from calf lense by AR assay.
The nature of data set [2]: Induction of NO release in phosphate buffered saline of pH 7.4 at 100 uM after 1 hr by Griess assay in presence of L-cysteine. The format is physicochemical. The settings on record: buffer, pH 7.4, 1 h. In short, it runs like this: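 Incubated 1 h at 37 °C in PBS pH 7.4 with L-cysteine. Reaction mixture treated with Griess reagent (sulfanilamide, N-naphthylethylenediamine dihydrochloride, phosphoric acid) for 10 min at room temperature, then absorbance read at 540 nm. Expressed as percent of a theoretical maximum of 1 mol NO per mol compound. Sodium nitroprusside as positive control.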
(The Griess reaction detects nitrite, a stable product of nitric oxide.)

Data set [3] in a line: Inhibition of advanced glycation end product formation in phosphate buffered saline at pH 7.4 after 14 days by fluorospectrophotometry in presence of bovine serum albumin. The format is physicochemical.
In another data set the test system is HepG2. The data set is described as follows: Increase in glucose consumption in human HepG2 cells at 10 umol/L after 24 hrs by enzymatic method relative to control blank. Format: functional, cell-based. An outline of the steps:
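HepG2 cells in high-glucose DMEM with 10% FBS, grown to 80–90% confluence, switched to DMEM with 1% FBS for 12 h, then treated 24 h in the same medium. Medium glucose measured enzymatically with a kit. Consumption taken as blank-well glucose minus remaining glucose, then adjusted for cell number by MTT. Vehicle 0.1% DMSO; mean S.D., n = 3.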

As usually defined, the IC50 is the concentration that inhibits the measured activity by half. For `CC(=O)Oc1cc(OCCCCO[N+](=O)[O-])cc2oc(-c3ccccc3)cc(=O)c12`, the values for the IC50 in data set [1] and in data set [3] were 0.39 µM and at least 300 µM, respectively. The Activity in data set [2] was found to be 1.48%.

On to `O=C(CCCCO[N+](=O)[O-])OCOc1cc(O)c2c(=O)cc(-c3ccccc3)oc2c1`, for which the figures for the IC50 in data set [1] and in data set [3] were 0.13 µM and 52.5 µM, respectively. Moreover, the outcome in the data set on HepG2 was Active. For the same compound, in data set [2], the Activity was determined as 1.26%.

`O=c1cc(-c2ccccc2)oc2cc(OCCCCCCO[N+](=O)[O-])cc(O)c12`: the IC50 in data set [1] was 0.71 µM; in data set [3] it was at least 300 µM. The result in the data set with HepG2 was Active. Also, the Activity in data set [2] is on record as 1.21%.

As for `O=c1cc(-c2ccccc2)oc2cc(OCCCCO[N+](=O)[O-])cc(O)c12`, the values for the half-inhibitory concentration (IC50) in data set [1] and in data set [3] were 0.29 µM and 75.5 µM, respectively. In addition, the result in the data set on HepG2 was Active. The Activity in data set [2] is given as 1.43%.

As for `O=c1cc(-c2ccccc2)oc2cc(OCCO[N+](=O)[O-])cc(O)c12`, the IC50 was 0.49 µM in data set [1] and at least 300 µM in data set [3]. The result with HepG2 was Active. Also, in data set [2], the Activity came to 1.67%.

`O=C(CCO[N+](=O)[O-])OCOc1cc(O)c2c(=O)cc(-c3ccccc3)oc2c1`: the IC50 came to 0.3 µM in data set [1] and 43.9 µM in data set [3]. The Activity in data set [2] was determined as 1.77%.

Take `N=C(N)NN` [PIMAGEDINE]: the IC50 in data set [3] was 826 µM.

As to `O=C(CCCCCCO[N+](=O)[O-])OCOc1cc(O)c2c(=O)cc(-c3ccccc3)oc2c1`, the results for the IC50 in data set [1] and in data set [3] were 0.21 µM and 138 µM, respectively. For the same compound, the outcome in the data set on HepG2 was Active. For the same compound, the Activity in data set [2] is 1.38%.

On to `CC(=O)Oc1cc(OCCCCCCO[N+](=O)[O-])cc2oc(-c3ccccc3)cc(=O)c12`, for which the figures for the IC50 in data set [1] and in data set [3] were 0.42 µM and at least 300 µM, respectively. Also, the Activity in data set [2] is 1.43%.

For `O=c1cc(-c2ccccc2)oc2cc(O)cc(O)c12` [CHRYSIN], the IC50 in data set [1] was 7.79 µM; in data set [3] it was 63.5 µM. In addition, the outcome in the data set on HepG2 was inactive.

As to `CC(=O)Oc1cc(OCCO[N+](=O)[O-])cc2oc(-c3ccccc3)cc(=O)c12`, the values for the IC50 in data set [1] and in data set [3] were 0.86 µM and at least 300 µM, respectively. Besides, the Activity in data set [2] came out at 1.68%.
